High-throughput results: PubChem, several laboratories
MsrA inhibitor: inhibitors of bovine MsrA. inhibition, % at 15.5 µM. purified bovine MsrA, absorbance read-out. AID 651718. actives 0.75% (n = 360,000)
MsrA act: activates bovine MsrA enzyme | purified bovine MsrA, absorbance read-out | activation, % at 10.6 µM | actives 0.3% (n = 360,000) | AID 602163; in the data active = activation above about 7.5%
aDG glyco up: increases alpha dystroglycan glycosylation; actives 0.22% (n = 360,000); Pro5-aDG cells, alpha-DG glycosylation AlphaScreen (IIH6); 0% Pro5, 100% B10-LARGE cell signal; activation, % at 10 µM;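 active = activation of at least 8% versus controls, or a plate z-score of at least 8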;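 note: Pro5 are CHO cells carrying HIG-tagged alpha-DG that lacks glycosylation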
Vif imaging: inhibitors of HIV Vif; HEK293T cells, Vif self-association by quenched fluorescence, imaging, 24 h; inhibition, % at 7.49 µM; actives 0.35% (n = 340,000); AID 602346; in the data active = inhibition above about 50%, passing the limit was not always enough
UCH37 DUB inh: inhibitors of human deubiquitinating enzyme UCH37; purified proteasome/UCH37, Ub-AMC cleavage fluorescence; inhibition, % (no concentration beside the values); actives 0.33% (n = 330,000);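 active = mean inhibition over replicate wells above about 20%, limit read from the data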
Target sequence (Q9Y5K5 whole entry, looked up): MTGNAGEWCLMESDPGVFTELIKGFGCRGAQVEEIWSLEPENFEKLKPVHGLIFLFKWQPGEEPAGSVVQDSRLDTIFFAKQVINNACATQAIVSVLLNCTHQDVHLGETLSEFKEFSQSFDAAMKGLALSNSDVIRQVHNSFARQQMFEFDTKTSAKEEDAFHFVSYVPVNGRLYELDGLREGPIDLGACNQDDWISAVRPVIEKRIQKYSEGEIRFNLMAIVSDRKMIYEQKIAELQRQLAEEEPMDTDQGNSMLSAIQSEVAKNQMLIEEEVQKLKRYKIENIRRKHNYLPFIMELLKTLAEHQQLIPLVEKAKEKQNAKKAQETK
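Reagent: Ub-AMC substrate; assay system: Proteasome-associated human UCH37 deubiquitinase; controls: no-proteasome and no-compound wells; read-out: % inhibition of Ub-AMC cleavage fluorescence; timing: 30 min preincubation with enzyme, 25 min cleavage at room temperature; signal: AMC fluorescence from Ub-AMC cleavage, excitation 355 nm, emission 460 nm; buffer or medium: Tris-HCl pH 7.4 plus ovalbumin, ATP-MgCl2, DTT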
N-glyco inh: N-linked glycosylation inhibition; D54 ERlucT glycosylation luciferase reporter, 24 h; percent of 100 nM tunicamycin response; reporter increase, % at 12.5 µM; actives 0.23% (n = 360,000);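 active = mean luciferase reporter signal, scaled so untreated is 0 and the glycosylation-blocking control 100, at or above a set limit in every replicate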;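 note: luciferase carries N-glycosylation sites so blocking glycosylation raises the light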
MsrA conf: confirmation of bovine MsrA inhibitors; shares compounds with MsrA inhibitor; purified bovine MsrA, absorbance read-out; inhibition, % at 15.5 µM; actives 41% (n = 2,300);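 note: coupled to thioredoxin reductase with NADPH and selenocystamine and DMSO as substrate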
Numbers stand for hits; - = inactive; . = not tested or not shown. Shown are actives, neighbours in structure and some others; about 1.9% of the full set was active somewhere. Cut-off read from the data, not from the text of the source, unless noted: active = inhibition above about 4.5%; inactive = the rest.

SMILES	MsrA inhibitor	MsrA act	aDG glyco up	Vif imaging	UCH37 DUB inh	N-glyco inh	MsrA conf
CCC(=NNc1cccc(Cl)c1)c1cnnc(SC)n1	.	.	.	.	-	.	.
COc1cc(/C=C2/NC(=O)NC2=O)cc(Br)c1OCc1cccc(C(=O)O)c1	5.9	-	-	-	-	-	-
Oc1ccccc1/C=N/Nc1nccnc1Cl	-	-	-	-	.	-	.
CCc1nnc(NN=Cc2ccc(O)c(OC)c2)n1N	.	.	.	.	-	.	.
C#CCn1c2ccccc2c2nc3ccccc3nc21	5.5	-	-	-	-	-	-
CC(=O)Nc1ccc(S(=O)(=O)N(C)C2CCN(C)CC2)cc1	-	-	-	-	-	-	.
ON=Cc1ccnc(SCc2ccc(Cl)cc2)n1	.	.	.	.	-	.	.
O=C(N/N=C/c1ccc(N2CCCC2)c([N+](=O)[O-])c1)c1cccnc1	7.5	-	-	-	.	-	5.5
CC(=NNC(=O)Cc1ccc(Cl)c(Cl)c1)c1cccnc1	.	.	.	.	-	.	.
Cn1c(=NC(=O)c2ccco2)sc2ccccc21	7.5	-	-	-	-	-	5.6
Cc1ccc2c(c1)C(O)(CC(=O)/C=C/C=C/c1ccccc1)C(=O)N2 (configuration not stated)	6.3	-	-	-	-	-	-
O=C(N/N=C/c1cccnc1)/C(=C\c1cccs1)NC(=O)c1ccccc1	7.3	-	-	-	.	-	4.7
COc1ccc(C2CC(=O)C3=C(C2)Nc2ccccc2N(C(=O)CCC(=O)O)C3c2ccc(F)cc2)cc1 (configuration not stated)	5.0	-	-	-	-	-	-
O=C(NN=Cc1ccc(O)c(O)c1)C1CC1	.	.	.	.	-	.	.
Cc1nc2ccc(NC(=O)c3cc([N+](=O)[O-])cc([N+](=O)[O-])c3Cl)cc2s1	5.5	-	-	-	-	-	-
CSc1nc2[nH]c3c(c2c2nnnn12)CCCC3	12	-	-	-	-	-	10
N/C(=N\N=C\c1cccc(O)c1)c1nonc1N	6.0	-	-	-	.	-	-
CCOc1ccc(C(=O)/C=C/c2ccc(OC)c(OC)c2)cc1	-	-	-	-	-	-	.
COc1ccc(/C=C(/NC(=O)c2ccccc2)C(=O)N/N=C/c2cccs2)cc1OC	4.8	-	-	-	.	-	6.0
OCC(O)C=NNc1nc(Nc2ccccc2)nc(Nc2ccccc2)n1 (configuration not stated)	.	.	.	.	-	.	.
COc1cc(C=NNC(=O)CSc2n[nH]c(=O)[nH]c2=O)cc(OC)c1O	.	.	.	.	-	.	.
CN1C(=O)C2(c3ccccc31)c1c(oc3ccccc3c1=O)C(=O)N2CCCO (configuration not stated)	-	-	-	-	-	-	.
CCN1C(=O)/C(=C\N(C(C)=O)c2ccccc2)OC1=S	6.7	-	-	-	-	-	5.0
S=c1[nH]nc(-c2n[nH]c3c2CCC3)n1N=C/C=C/c1ccccc1	.	.	.	.	-	.	.
Cc1cc(C)c(S(=O)(=O)N2CCCC2)c(C)c1	-	-	-	-	-	-	.
SMILES	MsrA inhibitor	MsrA act	aDG glyco up	Vif imaging	UCH37 DUB inh	N-glyco inh	MsrA conf
O=C(NN=Cc1cn(-c2ccccc2)nc1-c1cccs1)c1ccccc1F	.	.	.	.	-	.	.
O=C(Cc1ccccc1)NN=Cc1ccc2cccc(O)c2n1	.	.	.	.	-	.	.
CCOc1ccc(-c2nnc(-c3ccncc3)o2)cc1	-	-	-	-	-	-	.
N#CC(C#N)=C1NC(N)=C(C#N)C(c2ccccc2)=C1C#N	7.2	-	-	-	.	-	6.7
N#Cc1ccc(OCC(=O)Nc2ccc3[nH]c(=O)[nH]c3c2)cc1	-	-	-	-	-	-	.
Cc1ccc(Nc2ccc(C(N)=O)cc2[N+](=O)[O-])cc1C	19	-	-	-	26	-	12
COc1ccc(/C=N/Nc2nccnc2Cl)cc1	4.7	-	-	-	.	-	-
Cc1ccccc1NC(=O)CSc1nnc(NC(=O)c2ccco2)s1	-	-	-	-	-	-	.
COc1cc(/C=N/N=C(\N)c2nonc2N)ccc1O	5.5	-	-	-	.	-	-
CCOC(=O)c1ccc(NC(=O)/C=C/c2cccs2)cc1	-	-	-	-	-	-	.
Cc1ccc(N(C)S(=O)(=O)c2cccc(C(=O)NC3CC(C)(C)NC(C)(C)C3)c2)cc1	-	-	-	-	-	-	.
COCCCNc1oc(/C=C/c2ccccc2)nc1C#N	5.9	-	-	-	-	-	-
O=C(C[n+]1ccccc1)NN=Cc1ccc(Cl)c(Cl)c1	.	.	.	.	-	.	.
Cc1ccc(CNC(=O)CN(C(=O)C2(C)CC(=O)N=C3C=CC=CN32)c2ccccc2)cc1 (configuration not stated)	-	-	-	-	-	-	.
CS(=O)(=O)c1ccc(Sc2nc3ccccc3[nH]2)c([N+](=O)[O-])c1	-	-	-	-	-	-	.
